ChEMBL document CHEMBL4689842, “EUbOPEN Chemogenomics Library wave 1” (2021)

Tested on: U2OS
Experiment: Multiplex assay against U2OS
Format: toxicity, cell-based
Settings: human
Summary of the method: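 Live cells were stained at seeding with Hoechst33342, BioTracker Green Microtubule Cytoskeleton Dye, MitoTracker Red and Annexin V Alexa Fluor 680. Following compound addition, they were imaged on a CQ1 microscope at 37°C and 5% CO2 and gated by CellPathfinder machine learning into Hoechst high-intensity objects or normal cells, with normal cells split into healthy, pyknosed or fragmented nuclei and pyknosed cells into mitotic or apoptotic. Tubulin, mitochondrial-mass and membrane-permeability phenotypes are per cents of healthy-nucleus cells.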

[1] = 12 h, 1 µM, compound concentration 1 uM, replicate 1
[2] = 12 h, 1 µM, compound concentration 1 uM, replicate 2
[3] = 12 h, 10 µM, compound concentration 10 uM, replicate 1
[4] = 12 h, 10 µM, compound concentration 10 uM, replicate 2
[5] = 24 h, 1 µM, compound concentration 1 uM, replicate 1
[6] = 24 h, 1 µM, compound concentration 1 uM, replicate 2
[7] = 24 h, 10 µM, compound concentration 10 uM, replicate 1
[8] = 24 h, 10 µM, compound concentration 10 uM, replicate 2

O=C(Nc1cccnn1)N1CCC(=Cc2cccc(Oc3ccc(C(F)(F)F)cn3)c2)CC1
Population Apoptotic (%) [1]: 36%
Population Fragmented Nuclei (%) [1]: 1%
Population Healthy Nuclei (%) [1]: 87%
Population Hoechst High Intensity Objects (%) [1]: 3%
Population Membrane Permeable-Phenotype (%) [1]: 33%
Population Mitochondria Different-Phenotype (%) [1]: 5%
Population Mitotic Cells (%) [1]: 63%
Population Normal (%) [1]: 96%
Population Pyknosed Nuclei (%) [1]: 10%
Population Tubulin-Different-Phenotype (%) [1]: 26%
Total Cell Count [1]: 187
Population Apoptotic (%) [2]: 14%
Population Fragmented Nuclei (%) [2]: 13%
Population Healthy Nuclei (%) [2]: 78%
Population Hoechst High Intensity Objects (%) [2]: 16%
Population Membrane Permeable-Phenotype (%) [2]: 30%
Population Mitochondria Different-Phenotype (%) [2]: 24%
Population Mitotic Cells (%) [2]: 85%
Population Normal (%) [2]: 83%
Population Pyknosed Nuclei (%) [2]: 7%
Population Tubulin-Different-Phenotype (%) [2]: 18%
Total Cell Count [2]: 101
Population Apoptotic (%) [3]: 83%
Population Fragmented Nuclei (%) [3]: 4%
Population Healthy Nuclei (%) [3]: 92%
Population Hoechst High Intensity Objects (%) [3]: 3%
Population Membrane Permeable-Phenotype (%) [3]: 8%
Population Mitochondria Different-Phenotype (%) [3]: 22%
Population Mitotic Cells (%) [3]: 16%
Population Normal (%) [3]: 96%
Population Pyknosed Nuclei (%) [3]: 3%
Population Tubulin-Different-Phenotype (%) [3]: 22%
Total Cell Count [3]: 311
Population Apoptotic (%) [4]: 0%
Population Fragmented Nuclei (%) [4]: 8%
Population Healthy Nuclei (%) [4]: 91%
Population Hoechst High Intensity Objects (%) [4]: 15%
Population Membrane Permeable-Phenotype (%) [4]: 12%
Population Mitochondria Different-Phenotype (%) [4]: 24%
Population Mitotic Cells (%) [4]: 0%
Population Normal (%) [4]: 84%
Population Pyknosed Nuclei (%) [4]: 0%
Population Tubulin-Different-Phenotype (%) [4]: 16%
Total Cell Count [4]: 336
Population Apoptotic (%) [5]: 18%
Population Fragmented Nuclei (%) [5]: 2%
Population Healthy Nuclei (%) [5]: 83%
Population Hoechst High Intensity Objects (%) [5]: 2%
Population Membrane Permeable-Phenotype (%) [5]: 21%
Population Mitochondria Different-Phenotype (%) [5]: 11%
Population Mitotic Cells (%) [5]: 81%
Population Normal (%) [5]: 97%
Population Pyknosed Nuclei (%) [5]: 14%
Population Tubulin-Different-Phenotype (%) [5]: 17%
Total Cell Count [5]: 250
Population Apoptotic (%) [6]: 27%
Population Fragmented Nuclei (%) [6]: 10%
Population Healthy Nuclei (%) [6]: 79%
Population Hoechst High Intensity Objects (%) [6]: 14%
Population Membrane Permeable-Phenotype (%) [6]: 19%
Population Mitochondria Different-Phenotype (%) [6]: 22%
Population Mitotic Cells (%) [6]: 72%
Population Normal (%) [6]: 85%
Population Pyknosed Nuclei (%) [6]: 10%
Population Tubulin-Different-Phenotype (%) [6]: 11%
Total Cell Count [6]: 114
Population Apoptotic (%) [7]: 33%
Population Fragmented Nuclei (%) [7]: 2%
Population Healthy Nuclei (%) [7]: 95%
Population Hoechst High Intensity Objects (%) [7]: 3%
Population Membrane Permeable-Phenotype (%) [7]: 5%
Population Mitochondria Different-Phenotype (%) [7]: 20%
Population Mitotic Cells (%) [7]: 66%
Population Normal (%) [7]: 96%
Population Pyknosed Nuclei (%) [7]: 2%
Population Tubulin-Different-Phenotype (%) [7]: 26%
Total Cell Count [7]: 221
Population Apoptotic (%) [8]: 83%
Population Fragmented Nuclei (%) [8]: 4%
Population Healthy Nuclei (%) [8]: 89%
Population Hoechst High Intensity Objects (%) [8]: 7%
Population Membrane Permeable-Phenotype (%) [8]: 8%
Population Mitochondria Different-Phenotype (%) [8]: 31%
Population Mitotic Cells (%) [8]: 16%
Population Normal (%) [8]: 92%
Population Pyknosed Nuclei (%) [8]: 5%
Population Tubulin-Different-Phenotype (%) [8]: 14%
Total Cell Count [8]: 231
